Measurements: the RNAGym collection of RNA variant scans (doi:10.1126/science.aae0568)
Variants at the floor of the assay were thinned out.

B1: tRNA (parent)
chain: GUUCCGUUGGCGUAAUGGUAACGCGUCUCCCUCCUAAGGAGAAGACUGCGGGUUCGAGUCCCGUACGGAACG

Variants of: B1
Experiment: yeast fitness relative to wild type (ratio to wild type); higher = fitter; tRNA-Arg(CCU), competitive growth, 37 C, YPD
Summary of the method: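 Gene amplicons from the start population and from each of six end populations were read by 100-nucleotide paired-end sequencing. Those end populations came from pooled Saccharomyces cerevisiae strains carrying tRNA-Arg(CCU) gene variants at the native locus, competed in YPD at 37°C for 24 hours. Fitness relative to wild type was worked out from changes in genotype frequencies. Genotypes needed ≥ 100 starting reads, and estimates < 0.5 were set to 0.5.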
In the case of A14C C46U, the yeast fitness is reported as 0.915.
A14C G17A G23A C29G A42C G56A C62U showed a yeast fitness of at most 0.5.
A14C C27U C46U A70G showed a yeast fitness of at most 0.5.
With U13G C31U U35A the yeast fitness was 0.51.
Work on A14C G17C G18A G23C A57C yielded a yeast fitness of at most 0.5.
Work on A14C G25A yielded a yeast fitness of 0.889.
For A14C G25C, the yeast fitness was 0.583.
In the case of A14C A21G, the yeast fitness is reported as 0.713.
Work on A14C A21C yielded a yeast fitness of 0.609.
With A14C A15G the yeast fitness was 0.675.
For A14C A21C C27U, the yeast fitness was at most 0.5.
With U13G C22G G63C G67A the yeast fitness was at most 0.5.
With A14C C27G C46G the yeast fitness was 0.619.
With U13G A43G the yeast fitness was 0.902.
Work on A14C C29G yielded a yeast fitness of at most 0.5.
Work on A14C C29U C33G yielded a yeast fitness of 0.527.
With A14C A42U C55G the yeast fitness was at most 0.5.
U13G U32C C33U C62U A65G gave a yeast fitness of at most 0.5.
U13C G67U showed a yeast fitness of 0.719.
U13G A20U A69U gave a yeast fitness of 0.708.
Variant U13G G48A has a yeast fitness of 0.986.
Work on U13G C24G A36C A40U G48A yielded a yeast fitness of 0.525.
In the case of A14C C33G A42C G48A C60U, the yeast fitness is reported as at most 0.5.
In the case of A14C C22U, the yeast fitness is reported as 0.61.
For A14C C22G, the yeast fitness was 0.701.
For U13C U28A C62U C66A, the yeast fitness was at most 0.5.
A14G A15G U32A gave a yeast fitness of at most 0.5.
In the case of U13G C31A U54C A57U, the yeast fitness is reported as at most 0.5.
A14C G56C gave a yeast fitness of 0.567.
A14C C34G A43U G48A gave a yeast fitness of at most 0.5.
With U13G U28A C49A C55U C60U C61U the yeast fitness was at most 0.5.
Work on U13G U28A C30A yielded a yeast fitness of at most 0.5.
Work on A14C C34A yielded a yeast fitness of 0.565.
With A14C C22G G63A the yeast fitness was 0.642.
Variant U13G A40G C61U G63C has a yeast fitness of at most 0.5.
A14C U54A showed a yeast fitness of 0.528.
A14C A36G C62A showed a yeast fitness of at most 0.5.
In the case of A14C A36G C62U, the yeast fitness is reported as at most 0.5.
For A14C C29U C31U A36G A45U A70G, the yeast fitness was at most 0.5.
Work on A14C U16G A21G A70U yielded a yeast fitness of at most 0.5.
U13C U26C C31U showed a yeast fitness of 0.784.
For A14C G25A A37U A42G, the yeast fitness was at most 0.5.
Variant U13G C31A has a yeast fitness of 0.833.
With A14C C34U G39C C55U G56C the yeast fitness was at most 0.5.
In the case of A14C A40C U64C, the yeast fitness is reported as 0.622.
For A14C G18A G67U, the yeast fitness was at most 0.5.
Variant A14C C31G A43C G51A has a yeast fitness of at most 0.5.
Variant U13G A20U U53C C62U has a yeast fitness of at most 0.5.
Variant U13G C29U G48A G56A has a yeast fitness of 0.55.
A14C C27G C46G C55G showed a yeast fitness of at most 0.5.
Variant A14C C34G A57U has a yeast fitness of 0.518.
In the case of A14C C24A C27G C46G A65G, the yeast fitness is reported as at most 0.5.
In the case of A14C C30A C31U A36U, the yeast fitness is reported as at most 0.5.
A14C A42G A57U showed a yeast fitness of at most 0.5.
For A14C U32G A45G U64C, the yeast fitness was at most 0.5.
For U13G A40U C62A, the yeast fitness was 0.52.
With A14C C33A G41U C49U C66U the yeast fitness was at most 0.5.
A14C C22G G25C G44A gave a yeast fitness of at most 0.5.
U13G C24U G44A G58C showed a yeast fitness of 0.508.
A14C C24U A36G gave a yeast fitness of 0.591.
Work on A14C C24A U32G G41C yielded a yeast fitness of 0.501.
Variant A14C C24U U35C C55U has a yeast fitness of at most 0.5.
A14C A15C C34G A43C C49A showed a yeast fitness of 0.627.
A14C A20G C27U U64A G67A showed a yeast fitness of 0.566.
With A14C A42U G44C the yeast fitness was at most 0.5.
With A14C C29U A36G A45U A70U the yeast fitness was at most 0.5.
For A14C C29U A36G A45U A70G, the yeast fitness was 0.548.
A14C U16A C66U gave a yeast fitness of at most 0.5.
In the case of U13G G17U U28A G41C U64G, the yeast fitness is reported as at most 0.5.
For U13G U35C A70U, the yeast fitness was 0.508.
Work on U13G G63C yielded a yeast fitness of 0.696.
A14C A15C G25C A57C C62G A69G showed a yeast fitness of at most 0.5.
Work on A14G A15U C34U yielded a yeast fitness of 0.505.
A14C C31U showed a yeast fitness of 0.706.
With A14C G17C C31U A37C the yeast fitness was 0.577.
For U13G C46U A65G, the yeast fitness was 0.773.
Work on A14C U16C C61U yielded a yeast fitness of at most 0.5.
For A14G A15C U26C U35G C49G, the yeast fitness was at most 0.5.
Work on A14C C55U yielded a yeast fitness of 0.645.
With A14C C55G the yeast fitness was 0.827.
U13G C30U U32C showed a yeast fitness of 0.686.
Work on A14C A42G U47C yielded a yeast fitness of at most 0.5.
For U13G A65G C66A, the yeast fitness was at most 0.5.
Variant A14C G17A G68A has a yeast fitness of 0.522.
With A14C C60G A70U the yeast fitness was at most 0.5.
Variant U13G A21C has a yeast fitness of 0.611.
Work on U13G A21G yielded a yeast fitness of 0.895.
Variant U13G A36U A40C has a yeast fitness of at most 0.5.
U13G G25A U59C showed a yeast fitness of 0.681.
In the case of U13G C22U G25A C31A, the yeast fitness is reported as 0.601.
A14C A42U C60G A70G showed a yeast fitness of at most 0.5.
U13G C31G A43U C46G A70U gave a yeast fitness of at most 0.5.
In the case of A14C C33U, the yeast fitness is reported as 0.64.
A14C G25A C33G A36U A45G G52C gave a yeast fitness of at most 0.5.
With A14C A40G the yeast fitness was 0.596.
In the case of A14C A40U, the yeast fitness is reported as 0.587.
Variant A14C A43G A69C has a yeast fitness of at most 0.5.
With U13G G18C C30U C33G U47G the yeast fitness was 0.578.
A14C C22A A37U showed a yeast fitness of 0.646.
With A14C G18A C22G A57U C61G the yeast fitness was at most 0.5.
With A14C G25C G48A the yeast fitness was 0.608.
A14C A45U G50C G68C gave a yeast fitness of at most 0.5.
Variant A14C C27A C31A has a yeast fitness of 0.588.
In the case of U13G U32G A45G C49U A70U, the yeast fitness is reported as at most 0.5.
In the case of U13G G39C, the yeast fitness is reported as 0.735.
In the case of A14G A15C G51C C61G, the yeast fitness is reported as at most 0.5.
A14C U16A U54A G58C showed a yeast fitness of at most 0.5.
Work on A14C A43C A57G C66U yielded a yeast fitness of at most 0.5.
Variant U13G A40G U47C A69U has a yeast fitness of 0.653.
A14C C33G G44A C49A C55A showed a yeast fitness of at most 0.5.
With A14C G25C C66U the yeast fitness was 0.531.
A14C A57G A69U showed a yeast fitness of at most 0.5.
A14C C49U gave a yeast fitness of 0.715.
Work on A14C A15U C62G yielded a yeast fitness of at most 0.5.
In the case of U13G C24U G56A, the yeast fitness is reported as 0.612.
A14C U26C U54C C55G C61A showed a yeast fitness of at most 0.5.
In the case of A14G A15C U35C C46A A69U, the yeast fitness is reported as at most 0.5.
U13G U28A C30A C61G gave a yeast fitness of at most 0.5.
A14C A20G A36G C55U G68C gave a yeast fitness of at most 0.5.
U13G U54A G68C showed a yeast fitness of at most 0.5.
A14C C27G A69U showed a yeast fitness of 0.561.
Variant A14C C30A C66U A70G has a yeast fitness of 0.622.
Variant A14C G17C U26A G41C has a yeast fitness of at most 0.5.
Work on U13G C27U C31U C34G A40G G63C yielded a yeast fitness of at most 0.5.
Work on U13G C22U yielded a yeast fitness of 0.972.
Variant U13G C22G has a yeast fitness of 0.809.
Work on A14C C22G A37C yielded a yeast fitness of at most 0.5.
U13G A40U gave a yeast fitness of 0.945.
With A14C C62G the yeast fitness was 0.599.
Work on A14C A40C G41C C55A A70U yielded a yeast fitness of at most 0.5.
U13G U28G A57U A65C A69C gave a yeast fitness of at most 0.5.
A14C G25C C27G C34U U35A G38A C66U showed a yeast fitness of at most 0.5.
In the case of A14C A21C C24U A36U A43U G58C, the yeast fitness is reported as at most 0.5.
For A14G A15C A37C C46A A69U, the yeast fitness was at most 0.5.
In the case of A14C A21U A45C A57G, the yeast fitness is reported as at most 0.5.
With A14C A21U C24A A37U A45U the yeast fitness was at most 0.5.
Work on A14C C24U C29U A40U G68U yielded a yeast fitness of at most 0.5.
U13G C24U A36G U47C G50A gave a yeast fitness of 0.518.
Work on A14C C30G A37G A45G U59C G67C yielded a yeast fitness of at most 0.5.
A14C G18C G56A showed a yeast fitness of at most 0.5.
A14C G23A C29U U35C G48A gave a yeast fitness of at most 0.5.
Work on A14C A57U C61U yielded a yeast fitness of at most 0.5.
Variant U13G U26G C33G U47A has a yeast fitness of 0.602.
Variant A14C C24U U26A G52C has a yeast fitness of at most 0.5.
With A14C A15G A42G the yeast fitness was 0.738.
U13G C24A C46G G52A gave a yeast fitness of at most 0.5.
U13G U35G A40G showed a yeast fitness of 0.676.
A14C A20U C66U showed a yeast fitness of at most 0.5.
In the case of A14C A36G A69C, the yeast fitness is reported as at most 0.5.
A14C C30U G41C A69U gave a yeast fitness of at most 0.5.
For A14C G18C C29U A65C, the yeast fitness was at most 0.5.
In the case of A14C A57C, the yeast fitness is reported as 0.516.
With A14C C24G A42G the yeast fitness was at most 0.5.
In the case of U13G C27A C30A A57C, the yeast fitness is reported as at most 0.5.
Variant A14C A69G has a yeast fitness of 0.692.
Work on U13G C27A yielded a yeast fitness of 0.628.
For A14C C61U C66G, the yeast fitness was 0.522.
A14C U64C showed a yeast fitness of 0.935.
For U13G A15C C30G C34A U35A U53C A57U C60G, the yeast fitness was 0.564.
A14C A45U G48A C66G gave a yeast fitness of at most 0.5.
For U13G U35G A40G C61A, the yeast fitness was at most 0.5.
Work on A14C A20G C22U C49G G56C yielded a yeast fitness of at most 0.5.
Work on A14C U16A U26C C66U A69C yielded a yeast fitness of at most 0.5.
U13G U16C A42U G44A C49A gave a yeast fitness of at most 0.5.
A14C C46U G67C showed a yeast fitness of 0.589.
For A14C A36U G38A A65C, the yeast fitness was at most 0.5.
For A14C G18C A65U G68C, the yeast fitness was at most 0.5.
